Source: article PMC6600871 (Nature chemical biology, 2019)
pIC50: −log10 of the molar value.

Tests used:
[1] = target: SMARCA2^BD (Homo sapiens, UniProt P51531); type: binding
[2] = Caco-2 permeability assay; type: in vitro ADME; conditions: human, Caco-2, pH 7.2
[3] = target: SMARCA2 (Homo sapiens, UniProt P51531); assay: Protein degradation assay; type: cell-based; conditions: MV-4-11 cells, 1 µM compound
[4] = target: SMARCA4 (Homo sapiens, UniProt P51532); assay: Protein degradation assay; type: cell-based; conditions: MV-4-11 cells, 1 µM compound
Chain of SMARCA4 (P51532 whole entry): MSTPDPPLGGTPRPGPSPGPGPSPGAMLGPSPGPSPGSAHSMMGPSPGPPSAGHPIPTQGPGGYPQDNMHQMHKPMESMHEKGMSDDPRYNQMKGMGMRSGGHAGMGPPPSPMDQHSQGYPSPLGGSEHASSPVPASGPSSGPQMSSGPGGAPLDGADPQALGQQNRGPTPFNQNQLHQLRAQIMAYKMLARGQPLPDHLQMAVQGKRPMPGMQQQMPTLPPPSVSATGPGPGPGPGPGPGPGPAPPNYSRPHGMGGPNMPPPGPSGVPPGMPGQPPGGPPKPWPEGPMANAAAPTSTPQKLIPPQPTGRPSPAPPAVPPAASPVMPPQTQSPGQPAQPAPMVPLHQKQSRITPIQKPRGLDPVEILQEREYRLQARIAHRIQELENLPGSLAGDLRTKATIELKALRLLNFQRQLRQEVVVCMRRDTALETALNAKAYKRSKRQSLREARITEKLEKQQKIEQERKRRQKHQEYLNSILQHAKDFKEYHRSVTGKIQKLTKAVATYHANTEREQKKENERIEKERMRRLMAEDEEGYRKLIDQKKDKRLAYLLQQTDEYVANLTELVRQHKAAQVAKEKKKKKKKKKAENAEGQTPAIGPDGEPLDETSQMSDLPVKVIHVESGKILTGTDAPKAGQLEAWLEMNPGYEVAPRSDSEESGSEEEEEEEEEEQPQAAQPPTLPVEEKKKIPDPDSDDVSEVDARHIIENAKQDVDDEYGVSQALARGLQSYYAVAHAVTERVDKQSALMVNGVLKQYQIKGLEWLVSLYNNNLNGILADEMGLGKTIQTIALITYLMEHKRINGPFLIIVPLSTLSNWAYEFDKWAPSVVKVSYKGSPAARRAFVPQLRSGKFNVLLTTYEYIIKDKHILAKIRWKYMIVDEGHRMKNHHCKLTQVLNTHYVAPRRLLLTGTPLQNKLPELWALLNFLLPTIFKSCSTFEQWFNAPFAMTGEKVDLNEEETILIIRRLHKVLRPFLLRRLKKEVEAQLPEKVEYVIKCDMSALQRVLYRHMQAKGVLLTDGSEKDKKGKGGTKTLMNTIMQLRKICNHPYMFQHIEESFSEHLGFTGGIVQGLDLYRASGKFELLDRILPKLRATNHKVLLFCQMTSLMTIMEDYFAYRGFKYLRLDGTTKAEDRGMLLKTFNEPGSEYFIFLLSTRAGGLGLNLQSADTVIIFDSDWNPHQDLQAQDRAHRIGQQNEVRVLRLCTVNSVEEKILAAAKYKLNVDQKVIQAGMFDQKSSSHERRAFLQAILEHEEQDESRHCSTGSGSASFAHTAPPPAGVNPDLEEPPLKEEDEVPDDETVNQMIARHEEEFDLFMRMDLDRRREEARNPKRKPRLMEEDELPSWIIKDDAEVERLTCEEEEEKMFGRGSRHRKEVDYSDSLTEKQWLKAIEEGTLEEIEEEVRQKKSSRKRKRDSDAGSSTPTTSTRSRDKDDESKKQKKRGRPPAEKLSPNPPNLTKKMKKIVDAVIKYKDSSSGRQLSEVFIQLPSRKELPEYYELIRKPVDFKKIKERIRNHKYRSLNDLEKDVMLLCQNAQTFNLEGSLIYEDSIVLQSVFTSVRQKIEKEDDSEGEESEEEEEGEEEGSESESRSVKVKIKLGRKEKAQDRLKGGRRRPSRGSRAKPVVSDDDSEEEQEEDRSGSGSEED

[5] = target: PBRM1 (Homo sapiens, UniProt Q86U86); assay: Protein degradation assay, PBRM1 in NCI-H1568 cells; type: cell-based; conditions: read-out: DC50 PBRM1, 18 h
Chain of PBRM1 (Q86U86 whole entry): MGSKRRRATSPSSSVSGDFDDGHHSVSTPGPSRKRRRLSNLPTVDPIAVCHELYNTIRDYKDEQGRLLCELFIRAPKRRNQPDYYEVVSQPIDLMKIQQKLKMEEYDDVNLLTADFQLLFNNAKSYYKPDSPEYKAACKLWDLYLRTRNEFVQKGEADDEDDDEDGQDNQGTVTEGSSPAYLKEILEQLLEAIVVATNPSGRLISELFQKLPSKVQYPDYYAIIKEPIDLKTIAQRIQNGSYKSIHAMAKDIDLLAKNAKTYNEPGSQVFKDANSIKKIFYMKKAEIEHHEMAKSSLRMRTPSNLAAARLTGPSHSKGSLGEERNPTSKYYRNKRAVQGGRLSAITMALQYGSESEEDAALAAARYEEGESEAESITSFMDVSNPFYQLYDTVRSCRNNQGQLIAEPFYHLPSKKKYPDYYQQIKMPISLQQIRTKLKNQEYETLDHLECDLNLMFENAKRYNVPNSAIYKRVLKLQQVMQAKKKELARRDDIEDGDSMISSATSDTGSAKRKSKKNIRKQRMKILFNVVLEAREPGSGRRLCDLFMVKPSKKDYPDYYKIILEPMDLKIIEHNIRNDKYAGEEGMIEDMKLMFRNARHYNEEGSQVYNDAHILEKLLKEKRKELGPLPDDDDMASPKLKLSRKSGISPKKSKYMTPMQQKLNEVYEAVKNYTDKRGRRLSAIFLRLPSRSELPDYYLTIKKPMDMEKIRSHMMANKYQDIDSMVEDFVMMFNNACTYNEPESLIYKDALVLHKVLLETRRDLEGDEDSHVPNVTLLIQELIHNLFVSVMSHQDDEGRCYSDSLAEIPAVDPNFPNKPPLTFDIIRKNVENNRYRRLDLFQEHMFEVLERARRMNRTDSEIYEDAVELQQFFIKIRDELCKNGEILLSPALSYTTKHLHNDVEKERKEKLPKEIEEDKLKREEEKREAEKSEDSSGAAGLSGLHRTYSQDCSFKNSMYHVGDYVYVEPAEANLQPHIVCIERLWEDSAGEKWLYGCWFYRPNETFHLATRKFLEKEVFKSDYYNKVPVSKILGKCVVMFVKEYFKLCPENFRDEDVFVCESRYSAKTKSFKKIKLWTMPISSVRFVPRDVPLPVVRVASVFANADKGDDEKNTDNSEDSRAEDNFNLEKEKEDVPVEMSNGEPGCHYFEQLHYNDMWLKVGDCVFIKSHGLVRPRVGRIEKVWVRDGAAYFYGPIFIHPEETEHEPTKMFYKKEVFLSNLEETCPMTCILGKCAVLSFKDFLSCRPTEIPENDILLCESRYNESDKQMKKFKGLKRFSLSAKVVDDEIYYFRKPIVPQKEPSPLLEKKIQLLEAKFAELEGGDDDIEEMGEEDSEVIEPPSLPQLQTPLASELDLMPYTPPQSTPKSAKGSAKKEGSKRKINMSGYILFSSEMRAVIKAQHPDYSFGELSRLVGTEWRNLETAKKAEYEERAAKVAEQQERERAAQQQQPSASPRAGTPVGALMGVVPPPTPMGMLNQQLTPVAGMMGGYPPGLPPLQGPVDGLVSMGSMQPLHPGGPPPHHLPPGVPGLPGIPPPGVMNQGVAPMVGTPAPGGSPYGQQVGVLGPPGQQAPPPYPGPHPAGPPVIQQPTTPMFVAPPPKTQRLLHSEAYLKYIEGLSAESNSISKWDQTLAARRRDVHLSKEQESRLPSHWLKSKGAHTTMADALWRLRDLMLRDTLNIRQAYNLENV
How it was run: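 Cells seeded at 20000/well in 24-well plates and held overnight at 37 °C. Test compound added from DMSO stock (DMSO normalised), 18 h at 37 °C. Lysed 30 min on ice in 1% Triton, 350 mM KCl, 10 mM Tris pH 7.4, 10 mM DTT, benzonase, protease/phosphatase inhibitors. Target protein quantified by WES capillary electrophoresis, normalised to GAPDH. Two independent experiments.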

[6] = system: MV-4-11 cells; assay: Proliferation assay; type: cell-based, human; conditions: read-out: anti-proliferative IC50, MV-4-11; cell viability after 7 days
[7] = system: SK-MEL-5 cells; assay: Proliferation assay; type: cell-based; conditions: Homo sapiens, SK-MEL-5, 168 h, read-out: anti-proliferative IC50, SK-MEL-5
[8] = system: NCI-H1703 cells; assay: Proliferation assay; type: cell-based, human; conditions: SMARCA2/4 null cell line, 7 days
[9] = system: panel of cancer cell lines; assay: Proliferation of a panel of cancer cell lines; type: cell-based, human; conditions: all cell lines tested
[10] = system: SK-MEL-5 cells; assay: Real-time apoptosis measurement; type: cell-based, human; conditions: SK-MEL-5, 0.3 µM, comparable to doxorubicin (1 µM)
[11] = system: proteome of MV-4-11 cells; assay: TMT labelling mass spectrometry proteomics in MV-4-11 cells; type: cell-based, human; conditions: 333 nM, 8 h
[12] = system: VHL-ElonginC-ElonginB (VCB) complex; assay: Isothermal titration calorimetry; type: binding, human; conditions: ITC, VCB ± SMARCA2^BD

Row | Structure (SMILES) | pIC50 [1] | efflux ratio [2] | time to half maximal degradation of SMARCA2 [3] [h] | time to half maximal degradation of SMARCA4 [4] [h] | DC50 [5] [nM] | pIC50 [6] | pIC50 [7] | anti-proliferative effect in NCI-H1703 [8] | anti-proliferative effect across cell lines tested [9] | caspase activity / apoptosis [10] | effect on cellular proteome [11] | cooperativity α (binary KD/ternary KD) [12] | Papp B→A at 2 h [2] [×10⁻⁶ cm/s]
1 | Cc1ncsc1-c1ccc(CNC(=O)[C@@H]2C[C@@H](O)CN2C(=O)[C@@H](NC(=O)C2(F)CC2)C(C)(C)C)c(OCCOc2ccc(CN3CCN(c4cc(-c5ccccc5O)nnc4N)CC3)cc2)c1 [ACBI1, (2S,4R)-N-(2-(2-(4-((4-(3-amino-6-(2-hydroxyphenyl)pyridazin-4-yl)piperazin-1-yl)methyl)phenoxy)ethoxy)-4-(4-methylthiazol-5-yl)benzyl)-1-((S)-2-(1-fluorocyclopropane-1-carboxamido)-3,3-dimethylbutanoyl)-4-hydroxypyrrolidine-2-carboxamide] | 6.11 | 1.7 | < 2 | < 2 | 15.6 | 7.54 | 7.11 | no anti-proliferative effects | potent anti-proliferative effects | increased caspase activity | significant knockdown of SMARCA2, SMARCA4 and PBRM1 with minimal down-regulation of other proteins across the proteome |  | 
2 | Cc1ncsc1-c1ccc(CNC(=O)[C@@H]2C[C@@H](O)CN2C(=O)[C@@H](NC(=O)C2(F)CC2)C(C)(C)C)c(OCCOCCOCCN2CCN(c3cc(-c4ccccc4O)nnc3N)CC2)c1 [PROTAC 1, (2S,4R)-N-(2-(2-(2-(2-(4-(3-amino-6-(2-hydroxyphenyl)pyridazin-4-yl)piperazin-1-yl)ethoxy)ethoxy)ethoxy)-4-(4-methylthiazol-5-yl)benzyl)-1-((S)-2-(1-fluorocyclopropane-1-carboxamido)-3,3-dimethylbutanoyl)-4-hydroxypyrrolidine-2-carboxamide] |  |  |  |  |  |  |  |  |  |  |  | 4.8 | 20.7
3 | Cc1ncsc1-c1ccc(CNC(=O)[C@@H]2C[C@H](O)CN2C(=O)[C@@H](NC(=O)C2(F)CC2)C(C)(C)C)c(OCCOc2ccc(CN3CCN(c4cc(-c5ccccc5O)nnc4N)CC3)cc2)c1 [cis-ACBI1, (2S,4S)-N-(2-(2-(4-((4-(3-amino-6-(2-hydroxyphenyl)pyridazin-4-yl)piperazin-1-yl)methyl)phenoxy)ethoxy)-4-(4-methylthiazol-5-yl)benzyl)-1-((S)-2-(1-fluorocyclopropane-1-carboxamido)-3,3-dimethylbutanoyl)-4-hydroxypyrrolidine-2-carboxamide] |  |  |  |  |  |  | < 5.00 | no anti-proliferative effects |  |  |  |  | 
